{"data": "Results collected from several papers", "CDK9": "Cyclin-dependent kinase 9 (CDK9, Homo sapiens, UniProt P50750)", "note": "Protocols differ between the studies behind these lines."}
{"SMILES": "CC(C)(C)c1cnc(CSc2cnc(NC(=O)C3CCN(C(=O)CCOCCCN4Cc5cc6c(cc5C4)C(=O)N(C4CCC(=O)NC4=O)C6=O)CC3)s2)o1 (stereo not drawn)", "target": "CDK9", "assay": "protein level, degrader, western blot", "test system": "TC-71", "setting": "25 nM", "measurement": "inhibition", "value": "85.1%"}
{"SMILES": "N#Cc1ccc(NC(=O)Nc2ccccc2)cc1", "target": "CDK9", "assay": "cell-free assay, competition with immobilised ligand", "setting": "25 µM", "measurement": "remaining binding", "value": "100%"}
{"SMILES": "CC(C)(C)c1cnc(CSc2cnc(NC(=O)C3CCN(CC(=O)NCCOCCOCCOCCNc4cccc5c4C(=O)N(C4CCC(=O)NC4=O)C5=O)CC3)s2)o1 (stereo not drawn)", "target": "CDK9", "assay": "protein level, degrader, western blot", "test system": "TC-71", "setting": "25 nM", "measurement": "inhibition", "value": "36.8%"}
{"SMILES": "CC#CC(=O)N1CCC[C@H]1c1nc(-c2ccc(C(=O)Nc3ccccn3)cc2)c2c(N)nccn12", "target": "CDK9", "assay": "enzyme activity, inhibitor", "setting": "1 µM", "measurement": "inhibition", "value": "0%"}
{"SMILES": "CC(C)(C)c1cnc(CSc2cnc(NC(=O)C3CCN(C(=O)COCCOCCN4Cc5cc6c(cc5C4)C(=O)N(C4CCC(=O)NC4=O)C6=O)CC3)s2)o1 (stereo not drawn)", "target": "CDK9", "assay": "protein level, degrader, western blot", "test system": "TC-71", "setting": "25 nM", "measurement": "inhibition", "value": "80.7%"}
{"SMILES": "C[C@]1(O)CCCN(c2nc(Nc3ccc(S(=O)(=O)N[C@H]4CC[C@H](CN5CCN(c6ccc(C7CCC(=O)NC7=O)cc6F)CC5)CC4)cc3F)ncc2C(F)(F)F)C1 (stereo partly drawn)", "target": "CDK9", "assay": "binding, competition with immobilised ligand", "setting": "1 µM", "measurement": "remaining binding", "value": "95%"}
{"SMILES": "CO[C@@H]1[C@H](N(C)C(=O)c2ccccc2)C[C@H]2O[C@]1(C)n1c3ccccc3c3c4c(c5c6ccccc6n2c5c31)C(=O)NC4", "target": "CDK9", "assay": "enzyme activity, inhibitor", "setting": "1 µM", "measurement": "inhibition", "value": "3%"}
{"SMILES": "CNS(=O)(=O)c1ccc(Nc2ncc(C(F)(F)F)c(N3CCC[C@](C)(O)C3)n2)c(C)c1", "target": "CDK9", "assay": "binding, competition with immobilised ligand", "setting": "1 µM", "measurement": "remaining binding", "value": "98%"}
{"SMILES": "Cc1ccc(NC(=O)c2ccnc(C(F)(F)F)c2)cc1-c1cc(OCCO)nc(N2CCOCC2)c1", "target": "CDK9", "assay": "binding", "setting": "1 µM", "measurement": "remaining binding", "value": "100%"}
{"SMILES": "COc1ccc2oc(-c3ccc4nc(N)oc4c3)c/c(=N\\c3ccccc3NC(=O)CCN)c2c1", "target": "Cyclin-dependent kinase 9, with cyclin T1 (CDK9, Homo sapiens, UniProt P50750)", "assay": "binding", "setting": "1 µM", "measurement": "remaining binding", "value": "93%"}
{"SMILES": "C[C@H]1CC[C@H](n2c3cnccc3c3cnc(Nc4ccc5c(n4)CCN(C(=O)CO)C5)nc32)CC1", "target": "CDK9", "assay": "cell-free assay", "setting": "1 µM", "measurement": "remaining signal", "value": "60%"}
{"SMILES": "CC(C)(C)c1cnc(CSc2cnc(NC(=O)C3CCN(C(=O)CCOCCN4Cc5cc6c(cc5C4)C(=O)N(C4CCC(=O)NC4=O)C6=O)CC3)s2)o1 (stereo not drawn)", "target": "CDK9", "assay": "protein level, degrader, western blot", "test system": "TC-71", "setting": "25 nM", "measurement": "inhibition", "value": "87.5%"}
